Hits are enriched below; roughly 3.7% of the tested compounds scored in any of these assays.
HCV core dimer = inhibitors of HCV core protein dimerization, primary screen, biochemical, TR-FRET, high-throughput; TR-FRET GST/Flag-core106 dimerization, 1536-well; inhibition, % at 5 µM; 300,000 compounds, 0.33% hits; AID 1899, 2009;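 active means inhibition above the mean of all tested compounds plus 3 SD, set per screening campaign, cut at about 45% in these data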
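System – GST-tagged and Flag-tagged HCV core protein residues 1-106 · Repeats – one well for each compound · Technique – TR-FRET 671 and 617 nm emission · Doses – one concentration, 5 µM, in 0.5% DMSO · Times – 4 h, 22.5 °C incubation · Also added – Eu donor and XL665 acceptor anti-tag antibodies · Measure – percent inhibition of core106 dimerization signal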
rCAG RNA binder = binders of r(CAG) RNA repeats, primary screen, biochemical, fluorescence; r(CAG) RNA repeat, TO-PRO-1 dye displacement fluorescence; inhibition, % at 3 µM; 370,000 compounds, 1.3% hits; AID 651821, 2012;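 active means inhibition above the plate cutoff, the mean of all test compounds on that plate plus 3 SD, cut at about 35% in these data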;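 further: 0% = DMSO alone and 100% = 100 µM mitoxantrone as full dye displacement; higher means more dye released from RNA so lower well fluorescence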
TAAR1 antag = human TAAR1 antagonists, primary screen, Fluo-8 calcium fluorescence, CHO RD-HGA16 cells; inhibition, % at 3 µM; Trace amine-associated receptor 1 (Homo sapiens), Q96RJ0; antagonist; 360,000 compounds, 1.5% hits;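 active means inhibition above a per-plate cutoff, the mean inhibition of test compounds on that plate plus 3 SD, cut at about 49% in these data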;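 further: 0% = DMSO plus EC80 beta-PEA response and 100% = DMSO alone without agonist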
Target sequence (Q96RJ0 whole entry, looked up): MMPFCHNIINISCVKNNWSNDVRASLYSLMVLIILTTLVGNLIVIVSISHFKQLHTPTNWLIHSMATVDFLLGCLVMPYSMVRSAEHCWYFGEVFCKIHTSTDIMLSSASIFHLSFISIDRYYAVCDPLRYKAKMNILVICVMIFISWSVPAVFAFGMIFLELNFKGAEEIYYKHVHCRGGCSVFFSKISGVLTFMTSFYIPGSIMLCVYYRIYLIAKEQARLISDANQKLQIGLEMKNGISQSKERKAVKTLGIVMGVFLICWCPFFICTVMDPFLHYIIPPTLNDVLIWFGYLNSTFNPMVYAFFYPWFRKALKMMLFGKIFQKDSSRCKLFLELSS
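Test system: CHO RD-HGA16 cells bearing hTAAR1 | Reagent: β-PEA, EC80 | Compound dosing: 3 µM, single point | Schedule: Dye loading 75 min at 37 °C, then 30 min room temperature | Signal: Calcium fluorescence with Fluo-8 | Evaluation: Percent inhibition of PEA-evoked calcium signal, max/basal emission ratio | Control set: DMSO-only wells and EC80 β-PEA-stimulated wells | Repeats: Singlicate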
TAAR1 agonist = human TAAR1 agonists, primary screen, Fluo-8 calcium fluorescence, CHO RD-HGA16 cells; Trace amine-associated receptor 1 (Homo sapiens), Q96RJ0; vehicle wells 0%, saturating PEA agonist 100%; activation, % at 3 µM; 360,000 compounds, 0.99% hits; AID 624467, 2012;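 active means activation above the mean activation of all test compounds in the run plus 3 SD, cut at about 38% in these data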
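System: CHO-derived RD-HGA16 cells with stable Gα16 and human TAAR1 / Times: 17-24 h plating, Fluo-8 75 min 37 °C, 30 min RT / Technique: calcium-sensitive Fluo-8 signal, excitation 470-495, emission 515-575 nm / Measure: % activation relative to PEA EC100 response / Benchmarks: DMSO and PEA EC100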
HCV NS3 hel inh = inhibitors of HCV NS3 helicase, primary screen, biochemical, Cy5 molecular beacon fluorescence. Hepatitis C virus NS3 helicase. NS3 helicase DNA unwinding. inhibition, % at 10.9 µM. 290,000 compounds, 0.56% hits. AID 1800, 2009;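 active means inhibition above the mean of all tested compounds plus 3 SD, set per campaign, cut at about 35% in these data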;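 further: 0% = DMSO wells and 100% = thioflavine S control wells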
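Compound dosing – single dose, 10.9 µM nominal final, DMSO 0.8% final · System – NS3 helicase fragment of HCV · Buffer or medium – MOPS pH 6.5, MgCl2, DTT, Tween20, BSA · Signal – Cy5 beacon fluorescence read at start and 1 h · Also added – annealed dual-labelled DNA beacon duplex, ATP-started · Schedule – 1 h at 25 °C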
Starred values were filed as active, the others as inactive; · = not tested or not shown.

SMILES	HCV core dimer	rCAG RNA binder	TAAR1 antag	TAAR1 agonist	HCV NS3 hel inh
N#Cc1ccccc1CSc1ccc(-c2nc3ccccc3[nH]2)cn1	-12	6	50*	13	4
COc1ccc(CNS(=O)(=O)/C=C/c2ccc(F)cc2CNC(=O)OC(C)(C)C)cc1	·	2	·	·	·
Cc1cc(OCCn2cnc3ccccc3c2=O)ccc1[N+](=O)[O-]	5	-1	6	2	-2
CCc1ccc2c(c1)Sc1ccccc1CC2N1CCN(C)CC1 (stereo not drawn)	-5	-6	10	43*	·
Cc1ccc(/C=N/NC(=O)c2nnn(-c3nonc3N)c2C(C)C)o1	5	-1	3	38*	3
c1cncc(Oc2ccc(NCCc3c[nH]c4ccccc34)cc2)c1	·	12	32	7	·
CC(C)/C=C1\CC/C(=C\c2ccc(N(C)C)cc2)C1=O	13	-14	72*	57*	4
C[C@H](O)[C@@H]1CN2CCc3c([nH]c4ccccc34)[C@@H]2C[C@@H]1N(C)C(=S)NCCc1ccccc1	·	6	66*	78*	·
Cc1noc(NS(=O)(=O)c2ccc(NC(=O)c3ccc(F)cc3)cc2)c1C	·	8	-8	1	·
COc1ccc(OC)c(S(=O)(=O)N2CCC(C(=O)Nc3cccc(C)c3C)CC2)c1	5	0	3	8	-6
CCOC(=O)[C@@]12CCCC3=C1N(CCC3)C(=O)[C@H]2CC(=O)N1CCN(C(=O)C2CC2)CC1	·	-4	·	·	·
C/C(=N\Nc1ccc(F)cc1F)c1ccc(N2CCOCC2)cc1	-2	11	1	-1	2
CCCSc1nc(N)c(C#N)c(-c2ccc(C)cc2)c1C#N	43	-2	54*	31	4
O=C(Nc1ccccc1C(F)(F)F)NC1(C(=O)N2CCOCC2)CCCCC1	·	72*	-17	-1	·
CCC1=Nc2cc(C(=O)NCc3ccco3)ccc2Sc2ccccc21	34	10	11	2	10
CCC(CC)c1nnc(NC(=O)c2c(C)nn(Cc3ccccc3Cl)c2C)s1	12	-9	15	41*	-12
CCNC(=O)N1CCN(c2ccc(N3CCN(C(=O)NCC)[C@@H](C)C3)c(C)c2)[C@H](C)C1	·	0	-23	0	·
CCC(C)Sc1nc2c(c(=O)[nH]1)C(c1cccs1)C1=C(CCCC1=O)N2 (stereo not drawn)	57*	16	-27	2	21
COc1ccc(NC(=O)c2cc(-c3cc(F)ccc3OC(C)C)n[nH]2)c(C)c1	·	5	86*	45*	·
CCCC(C(=O)Nc1ccc(S(=O)(=O)N2CCCC2)cc1)c1ccccc1 (stereo not drawn)	4	5	26	41*	·
COc1ccc(-c2nn(-c3ccccc3)cc2/C=C(/C#N)C(N)=O)cc1[N+](=O)[O-]	47*	6	9	2	4
CCC(=O)Nc1nnc(S(=O)(=O)N(CC)c2ccc(OC)cc2)s1	-2	3	-18	-2	-5
COc1cc(C=NNC(=O)CN2CCN(Cc3ccc(C)cc3)CC2)cc(OC)c1O	·	1	·	·	·
COC(=O)[C@]12C[C@H](CC(=O)NCC34CC5CC(CC(C5)C3)C4)C(=O)N(Cc3ccco3)C1=C[C@H](COCc1ccccc1)O[C@@H]2C	·	8	·	·	·
C=CCN1C(=O)[C@@H](CC(=O)NCCCC)[C@]2(C(=O)OC)CCCCC=C12	·	1	·	·	·
SMILES	HCV core dimer	rCAG RNA binder	TAAR1 antag	TAAR1 agonist	HCV NS3 hel inh
O=C(NCc1ccccc1)C1(C(=O)C2CC2)CC(c2ccccc2C(F)(F)F)=NO1 (stereo not drawn)	·	-1	·	·	·
O=C(NCc1ccco1)C1CCCN(S(=O)(=O)c2ccc([N+](=O)[O-])cc2)C1 (stereo not drawn)	·	1	·	·	·
CSc1nnc(-c2ccccc2)c(-c2ccccc2)n1	0	-3	-45	0	11
COc1ccc(NC(=O)COC(=O)c2cc(S(=O)(=O)N3CCCC3)ccc2O)cc1	·	11	6	4	·
CCCn1c(Nc2nc3ccccc3n2C)nc2ccccc21	0	-1	-23	30	-12
COC(=O)[C@]12C[C@H](CC(=O)NCc3ccccc3)C(=O)N(Cc3ccc(Cl)cc3Cl)C1=C[C@H](C(C)C)O[C@@H]2C1CC1	·	6	·	·	·
CCn1c(=O)c(C(=O)NNC(=O)c2cccc(Cl)c2)c(O)c2ccccc21	9	13	71*	38*	-18
CCCCC1=CC2=C(c3ccco3)C(=O)C(C)(OC(=O)c3ccc(OC)cc3)C(=O)C2=CN1Cc1ccc2c(c1)OCO2 (stereo not drawn)	55*	·	·	·	·
CO/N=C(\CS(=O)(=O)Cc1ccc(OC)cc1)c1ccc(Cl)cc1	0	-3	24	43*	-4
O=C(O)C1=CC[C@@H](c2ccc(Cl)cc2)N(S(=O)(=O)c2ccc(Cl)cc2)[C@H]1c1cccc(Cl)c1	22	14	64*	6	·
O=C1NC(=S)SC1=Cc1ccccc1Cl	·	17	-33	2	·
O=C(NCCc1cccs1)C1CC(c2cccc([N+](=O)[O-])c2)=NO1 (stereo not drawn)	-3	2	49*	32	6
COC(=O)[C@H](CC(C)C)N(CCCc1cn(Cc2ccccc2)nn1)S(=O)(=O)c1ccc(F)cc1Br	·	1	·	·	·
CC(C)(C)c1ccc(C(=O)CCC(=O)OCC(=O)NCCc2ccc(S(N)(=O)=O)cc2)cc1	·	2	62*	24	·
O=C(NC1CCCCN(Cc2ccc(Cl)cc2)C1=O)c1cc(-c2ccccc2)no1 (stereo not drawn)	·	5	·	·	·
COc1ccccc1/C=C1/C(=O)N(c2ccccc2)N=C1C	-4	31	16	37*	7
C=CCN(C)CC#Cc1ccc(F)cc1	·	1	·	·	·
O=C(O)C1C2CCC(C2)C1C(=O)Nc1cc(F)ccc1F (stereo not drawn)	-7	-4	1	9	-8
